The text below walks through data of ChEMBL document CHEMBL4024748, “Development of Potent Type I Protein Arginine Methyltransferase (PRMT) Inhibitors of Leukemia Cell Proliferation” (J Med Chem, 2017).

In assay [1] the target is Histone-lysine N-methyltransferase EZH2 (Homo sapiens) (UniProt Q15910). The experiment in a line: Inhibition of EZH2 (unknown origin) at 50 uM incubated for 15 mins followed by substrate addition measured after 60 mins by radioisotope assay.
Assay [2] deals with MV4-11. Briefly: Induction of apoptosis in human MV4-11 cells after 96 hrs by annexin V-FITC/propidium iodide staining-based flow cytometric method. Format: functional, cell-based. The essentials: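 MV4-11 cells in 6-well plates with compound or DMSO control, harvested at 96 h. Stained with an Annexin V-FITC apoptosis detection kit and analysed by flow cytometry. Mean ± SD of three replicates.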
For orientation: In flow cytometry, cells or beads pass a laser one at a time.

Assay [3] concerns the target Histone-lysine N-methyltransferase 2A (Homo sapiens) (UniProt Q03164). Briefly: Inhibition of MLL1 (unknown origin) at 50 uM incubated for 15 mins followed by substrate addition measured after 60 mins by AlphaLisa method. The method, boiled down:
(§1)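 AlphaLISA. Enzyme and substrate in 1x assay buffer, compound at 1% DMSO final. Enzyme preincubated with compound 15 min at room temperature, then substrate added. Reaction 60 min at room temperature, then bead mix added and incubated 60 min under subdued light before signal read.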
For orientation: In Alpha technology, singlet oxygen from a donor bead excites a nearby acceptor bead.

The target in assay [4] is Protein arginine N-methyltransferase 1 (Rattus norvegicus) (UniProt Q63009). Briefly: Binding affinity to rat His-tagged PRMT1 (11 to 353 residues) expressed in Escherichia coli BL21(DE3) at 200 uM by STD-NMR spectroscopic method. The essentials: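 Rat PRMT1 (11–353), N-His6, expressed in E. coli BL21(DE3) with 0.4 mM IPTG at 16°C. Purified by Ni affinity and Superdex200. NMR used 5 µM PRMT1 in phosphate buffer pH 7.4 (20 mM NaH2PO4, 20 mM Na2HPO4, 100 mM NaCl) in D2O. Ligand at 200 µM in 5% DMSO-d6. CPMG run with 5, 2 and 1 µM PRMT1, plus STD.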

Assay [5] has as its target Histone acetyltransferase KAT2A (Homo sapiens) (UniProt Q92830). The experiment in a line: Inhibition of GCN5 (unknown origin) at 50 uM incubated for 15 mins followed by substrate addition measured after 60 mins by radioisotope assay.
In assay [6] the target is DNA (cytosine-5)-methyltransferase 1 (Homo sapiens) (UniProt P26358). The experiment in a line: Inhibition of DNMT1 (unknown origin) at 100 uM incubated for 15 mins followed by substrate addition measured after 60 mins by radioisotope assay.
In assay [7] the test system is MV4-11. Briefly: Upregulation of MNDA mRNA levels in human MV4-11 cells by qRT-PCR analysis. Format: functional, cell-based. The method, boiled down:
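Treated MV4-11 cells analysed by SYBR Green qRT-PCR, with B2M as internal control. Fold change calculated by the ΔΔCt method. Samples run in triplicate and reported as mean ± SD.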
(In general: Real-time PCR tracks product formation cycle by cycle.)

Assay [8] addresses Histone-lysine N-methyltransferase SUV39H1 (Homo sapiens) (UniProt O43463). The experiment in a line: Inhibition of SUV39H1 (unknown origin) at 50 uM incubated for 15 mins followed by substrate addition measured after 60 mins by AlphaLisa method. The method, boiled down:
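SUV39H1 AlphaLISA at 50 and 100 µM compound, 1% DMSO final. Enzyme preincubated 15 min at room temperature, substrate reaction 60 min at RT. Bead mix then added for 60 min at RT in subdued light before signal collection.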

In the next assay the test system is KOPN-8. The experiment in a line: Cytotoxicity against human KOPN8 cells assessed as decrease in cell viability after 96 hrs by Cell-Titer Glo assay. Format: functional, cell-based. The method, boiled down:
(§2)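 Cells kept at 37°C, 5% CO2, exposed to compound or DMSO control for 96 h. Viability read by CellTiter-Glo luminescence after 2 min shaking to lyse and 10 min at room temperature. Triplicate wells, normalised to control cells. For long-term growth, log-phase seeding densities; cells counted and replated to the starting density with fresh compound on days 4 and 8.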

For assay [9], the target named is Protein arginine N-methyltransferase 6 (Homo sapiens, UniProt Q96LA8). The experiment in a line: Inhibition of PRMT6 in human MV411 cells assessed as reduction in H3R2me2a levels after 48 hrs by Western blot analysis. Format: cell-based. The method, boiled down: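 MV4-11 cells (37°C, 5% CO2) exposed to compound for 48 h across a range of doses. Histone H3R2 asymmetric dimethylation read by western blot. Membranes blocked in 5% milk/PBST, primary antibody overnight at 4°C, then 1:10000 HRP donkey anti-rabbit secondary for 1 h.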

In assay [10] the target is Histone-lysine N-methyltransferase 2A (Homo sapiens) (UniProt Q03164). The experiment in a line: Inhibition of MLL1 (unknown origin) at 100 uM incubated for 15 mins followed by substrate addition measured after 60 mins by AlphaLisa method. The method, boiled down: as §1
The test system of assay [11] is MV4-11. The experiment in a line: Antiproliferative activity against human MV4-11 cells assessed as decrease in cell viability measured at day 8 by Cell-Titer Glo assay. To be noted: MV4-11, 192 h. Format: functional, cell-based. The method, boiled down: as §2
The test system of assay [12] is MV4-11. The experiment in a line: Cell cycle arrest in human MV4-11 cells assessed as accumulation at G1 phase after 72 hrs by propidium iodide staining-based flow cytometry. Format: functional. The method, boiled down:
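MV4-11 cells in 6-well plates with compound or DMSO control, harvested at 72 h. Fixed overnight in 70% ethanol at 4°C, washed with PBS, stained 30 min at room temperature with propidium iodide/RNase buffer, analysed by flow cytometry. Mean ± SD of three replicates.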

The target in assay [13] is Histone-lysine N-methyltransferase PRDM9 (Homo sapiens) (UniProt Q9NQV7). The experiment in a line: Inhibition of PRDM9 (unknown origin) at 50 uM incubated for 15 mins followed by substrate addition measured after 60 mins by AlphaLisa method. The method, boiled down: as §1
In assay [14] the target is Histone-lysine N-methyltransferase, H3 lysine-79 specific (Homo sapiens) (UniProt Q8TEK3). The experiment in a line: Inhibition of DOT1L (unknown origin) at 100 uM incubated for 15 mins followed by substrate addition measured after 60 mins by Alpha screen assay. The essentials:
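DOT1L by AlphaScreen. Enzyme and substrate in 1x assay buffer, compound at 1% DMSO final. Enzyme preincubated with compound 15 min at room temperature, substrate added, reaction 60 min at room temperature. Acceptor/donor bead mix added and incubated 60 min at room temperature under subdued light.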

Assay [15] has as its system MV4-11. Briefly: Antiproliferative activity against human MV4-11 cells assessed as decrease in cell viability measured at day 12 by Cell-Titer Glo assay. To be noted: MV4-11, 288 h. Format: functional, cell-based. The method, boiled down: as §2
Assay [16] addresses Protein arginine N-methyltransferase 1 (Homo sapiens) (UniProt Q99873). The experiment in a line: Inhibition of PRMT1 in human MV411 cells assessed as reduction in ADMA levels after 48 hrs by Western blot analysis. Type of assay: cell-based. The essentials:
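MV4-11 cells treated with compound for 48 h. ADMA, SDMA and H4R3me2a read by western blot. Blots blocked in 5% nonfat milk in PBST, primary antibodies overnight at 4°C, HRP anti-rabbit secondary at 1:10000 for 1 h.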

In assay [17] the target is Histone-lysine N-methyltransferase EHMT2 (Homo sapiens) (UniProt Q96KQ7). Briefly: Inhibition of G9a (unknown origin) at 50 uM incubated for 15 mins followed by substrate addition measured after 60 mins by AlphaLisa method. The essentials:
as §1

Assay [18] relates to MV4-11. Briefly: Antiproliferative activity against human MV4-11 cells assessed as decrease in cell viability measured at day 4 by Cell-Titer Glo assay. Format: functional, cell-based. Particulars: MV4-11, 96 h. The method, boiled down:
as §2

The target in assay [19] is N-lysine methyltransferase SMYD2 (Homo sapiens) (UniProt Q9NRG4). Briefly: Inhibition of SMYD2 (unknown origin) at 50 uM incubated for 15 mins followed by substrate addition measured after 240 mins by AlphaLisa method. The essentials: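 SMYD2 AlphaLISA at 50 and 100 µM compound, 1% DMSO final. Enzyme preincubated 15 min at RT, then substrate added and reacted 240 min at RT. Bead mix added and incubated 60 min at RT in subdued light before reading.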

Activity calls are given as the source filed them. No cut-off for these calls is given here.

Sequence of Histone-lysine N-methyltransferase 2A (Homo sapiens) (Q03164 1-2718 limits assumed): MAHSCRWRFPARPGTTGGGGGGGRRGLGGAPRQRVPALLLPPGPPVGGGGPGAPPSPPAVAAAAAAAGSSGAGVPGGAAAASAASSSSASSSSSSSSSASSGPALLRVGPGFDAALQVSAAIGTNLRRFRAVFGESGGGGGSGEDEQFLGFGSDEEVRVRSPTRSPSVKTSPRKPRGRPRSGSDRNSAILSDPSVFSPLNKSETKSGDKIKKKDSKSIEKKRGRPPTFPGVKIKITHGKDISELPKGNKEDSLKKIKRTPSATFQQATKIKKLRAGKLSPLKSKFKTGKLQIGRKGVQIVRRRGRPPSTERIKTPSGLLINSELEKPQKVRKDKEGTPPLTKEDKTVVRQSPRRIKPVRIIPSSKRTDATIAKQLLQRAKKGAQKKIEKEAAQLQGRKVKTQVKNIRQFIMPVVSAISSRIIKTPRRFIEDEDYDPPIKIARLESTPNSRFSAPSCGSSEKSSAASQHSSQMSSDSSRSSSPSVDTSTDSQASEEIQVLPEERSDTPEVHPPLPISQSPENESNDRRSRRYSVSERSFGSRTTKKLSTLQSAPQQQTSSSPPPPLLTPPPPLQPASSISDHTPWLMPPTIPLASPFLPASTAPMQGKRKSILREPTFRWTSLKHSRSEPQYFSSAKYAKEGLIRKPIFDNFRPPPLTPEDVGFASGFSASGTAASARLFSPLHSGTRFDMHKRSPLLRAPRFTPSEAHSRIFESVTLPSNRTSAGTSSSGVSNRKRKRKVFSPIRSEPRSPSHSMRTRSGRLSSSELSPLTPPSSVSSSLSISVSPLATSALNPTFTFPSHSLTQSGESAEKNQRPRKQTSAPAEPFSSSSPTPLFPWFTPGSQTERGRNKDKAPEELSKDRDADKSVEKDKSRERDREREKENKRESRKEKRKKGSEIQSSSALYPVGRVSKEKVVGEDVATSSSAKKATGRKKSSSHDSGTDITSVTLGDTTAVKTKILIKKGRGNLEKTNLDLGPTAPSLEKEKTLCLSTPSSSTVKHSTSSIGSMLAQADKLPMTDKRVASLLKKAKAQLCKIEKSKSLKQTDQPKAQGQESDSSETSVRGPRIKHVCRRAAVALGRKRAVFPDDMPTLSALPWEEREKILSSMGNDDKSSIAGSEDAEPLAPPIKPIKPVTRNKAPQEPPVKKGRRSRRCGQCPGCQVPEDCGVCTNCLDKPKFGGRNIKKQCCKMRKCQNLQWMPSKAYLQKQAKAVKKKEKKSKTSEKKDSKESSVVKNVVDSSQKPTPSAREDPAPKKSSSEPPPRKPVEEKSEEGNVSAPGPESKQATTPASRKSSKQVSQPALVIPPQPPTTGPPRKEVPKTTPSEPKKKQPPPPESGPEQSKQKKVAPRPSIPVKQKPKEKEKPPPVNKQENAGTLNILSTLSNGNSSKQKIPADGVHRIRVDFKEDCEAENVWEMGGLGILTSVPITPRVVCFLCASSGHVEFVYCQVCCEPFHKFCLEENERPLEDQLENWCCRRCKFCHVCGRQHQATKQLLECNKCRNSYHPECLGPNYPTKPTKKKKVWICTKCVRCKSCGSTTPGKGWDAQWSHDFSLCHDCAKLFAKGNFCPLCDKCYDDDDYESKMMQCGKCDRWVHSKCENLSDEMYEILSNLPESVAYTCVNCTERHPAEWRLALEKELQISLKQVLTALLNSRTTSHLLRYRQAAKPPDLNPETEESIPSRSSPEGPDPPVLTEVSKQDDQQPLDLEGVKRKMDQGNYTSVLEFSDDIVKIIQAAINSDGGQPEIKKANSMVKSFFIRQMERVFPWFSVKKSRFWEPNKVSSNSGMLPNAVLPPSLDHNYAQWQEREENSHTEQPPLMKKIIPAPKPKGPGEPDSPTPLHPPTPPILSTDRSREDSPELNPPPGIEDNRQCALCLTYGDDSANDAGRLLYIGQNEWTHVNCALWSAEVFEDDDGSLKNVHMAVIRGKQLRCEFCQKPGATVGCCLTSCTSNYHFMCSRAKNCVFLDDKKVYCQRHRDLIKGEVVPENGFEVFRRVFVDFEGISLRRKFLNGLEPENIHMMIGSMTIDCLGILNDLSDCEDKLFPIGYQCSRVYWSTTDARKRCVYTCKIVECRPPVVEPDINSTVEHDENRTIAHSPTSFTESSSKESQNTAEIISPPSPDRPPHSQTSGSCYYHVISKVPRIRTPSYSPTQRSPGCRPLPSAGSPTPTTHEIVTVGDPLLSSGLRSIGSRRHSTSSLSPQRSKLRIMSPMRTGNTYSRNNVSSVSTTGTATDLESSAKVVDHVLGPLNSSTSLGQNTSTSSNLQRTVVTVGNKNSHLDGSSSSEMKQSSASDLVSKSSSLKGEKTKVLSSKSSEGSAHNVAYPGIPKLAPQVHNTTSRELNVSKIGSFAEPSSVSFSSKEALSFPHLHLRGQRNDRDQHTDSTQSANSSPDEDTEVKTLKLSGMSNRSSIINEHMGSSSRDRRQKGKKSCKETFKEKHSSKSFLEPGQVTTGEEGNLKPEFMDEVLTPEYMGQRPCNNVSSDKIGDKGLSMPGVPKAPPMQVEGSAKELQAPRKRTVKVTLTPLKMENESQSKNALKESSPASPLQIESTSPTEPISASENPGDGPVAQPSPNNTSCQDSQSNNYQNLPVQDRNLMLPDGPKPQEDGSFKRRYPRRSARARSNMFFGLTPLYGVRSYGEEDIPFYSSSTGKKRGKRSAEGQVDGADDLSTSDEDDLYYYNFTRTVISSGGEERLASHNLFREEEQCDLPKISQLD
Sequence of Histone-lysine N-methyltransferase 2A (Homo sapiens) (Q03164 2719-3969 limits assumed): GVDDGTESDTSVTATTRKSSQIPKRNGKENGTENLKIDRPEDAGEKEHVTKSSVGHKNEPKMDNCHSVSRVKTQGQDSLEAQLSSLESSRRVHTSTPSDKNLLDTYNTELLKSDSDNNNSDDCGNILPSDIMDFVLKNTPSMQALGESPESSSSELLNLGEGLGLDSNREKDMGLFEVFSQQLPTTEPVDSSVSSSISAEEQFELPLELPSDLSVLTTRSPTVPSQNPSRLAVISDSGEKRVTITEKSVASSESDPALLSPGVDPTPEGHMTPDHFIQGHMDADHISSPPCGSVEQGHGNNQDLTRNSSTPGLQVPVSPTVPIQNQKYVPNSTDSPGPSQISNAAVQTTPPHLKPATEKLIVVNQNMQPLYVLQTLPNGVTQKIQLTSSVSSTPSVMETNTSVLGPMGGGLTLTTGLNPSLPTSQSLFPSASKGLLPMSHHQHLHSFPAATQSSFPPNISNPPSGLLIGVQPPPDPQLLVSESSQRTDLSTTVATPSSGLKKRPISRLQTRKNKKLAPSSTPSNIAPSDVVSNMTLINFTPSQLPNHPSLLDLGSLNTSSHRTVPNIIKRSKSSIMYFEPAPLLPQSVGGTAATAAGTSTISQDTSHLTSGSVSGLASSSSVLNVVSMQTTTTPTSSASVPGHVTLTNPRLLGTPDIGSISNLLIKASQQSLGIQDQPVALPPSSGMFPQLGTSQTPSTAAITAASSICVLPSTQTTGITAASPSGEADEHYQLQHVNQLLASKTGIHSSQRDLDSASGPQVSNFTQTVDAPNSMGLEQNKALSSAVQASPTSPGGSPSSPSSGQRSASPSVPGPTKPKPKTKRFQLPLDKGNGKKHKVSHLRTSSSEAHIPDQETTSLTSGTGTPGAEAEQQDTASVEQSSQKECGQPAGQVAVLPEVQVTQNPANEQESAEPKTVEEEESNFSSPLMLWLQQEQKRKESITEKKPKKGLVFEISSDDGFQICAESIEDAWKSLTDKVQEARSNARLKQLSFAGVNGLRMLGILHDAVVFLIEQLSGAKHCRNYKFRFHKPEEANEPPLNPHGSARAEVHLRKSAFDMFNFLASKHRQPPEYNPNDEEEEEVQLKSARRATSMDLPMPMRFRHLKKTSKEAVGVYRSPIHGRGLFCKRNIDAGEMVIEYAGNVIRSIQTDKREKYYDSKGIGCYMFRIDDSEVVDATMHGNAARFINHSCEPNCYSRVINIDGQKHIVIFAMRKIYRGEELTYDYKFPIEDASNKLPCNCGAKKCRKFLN
Sequence of N-lysine methyltransferase SMYD2 (Homo sapiens) (Q9NRG4 whole entry): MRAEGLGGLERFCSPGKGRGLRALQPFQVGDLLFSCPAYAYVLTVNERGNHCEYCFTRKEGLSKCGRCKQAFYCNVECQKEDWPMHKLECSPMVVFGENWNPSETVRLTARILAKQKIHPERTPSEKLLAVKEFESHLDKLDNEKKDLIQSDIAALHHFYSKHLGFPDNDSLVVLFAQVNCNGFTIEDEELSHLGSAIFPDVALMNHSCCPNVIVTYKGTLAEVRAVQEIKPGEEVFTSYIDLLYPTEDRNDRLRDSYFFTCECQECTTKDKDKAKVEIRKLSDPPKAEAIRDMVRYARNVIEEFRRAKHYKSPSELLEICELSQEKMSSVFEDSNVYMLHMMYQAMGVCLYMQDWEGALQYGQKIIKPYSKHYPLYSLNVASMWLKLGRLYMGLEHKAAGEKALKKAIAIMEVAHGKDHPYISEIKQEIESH
Sequence of Protein arginine N-methyltransferase 1 (Homo sapiens) (Q99873 whole entry, looked up): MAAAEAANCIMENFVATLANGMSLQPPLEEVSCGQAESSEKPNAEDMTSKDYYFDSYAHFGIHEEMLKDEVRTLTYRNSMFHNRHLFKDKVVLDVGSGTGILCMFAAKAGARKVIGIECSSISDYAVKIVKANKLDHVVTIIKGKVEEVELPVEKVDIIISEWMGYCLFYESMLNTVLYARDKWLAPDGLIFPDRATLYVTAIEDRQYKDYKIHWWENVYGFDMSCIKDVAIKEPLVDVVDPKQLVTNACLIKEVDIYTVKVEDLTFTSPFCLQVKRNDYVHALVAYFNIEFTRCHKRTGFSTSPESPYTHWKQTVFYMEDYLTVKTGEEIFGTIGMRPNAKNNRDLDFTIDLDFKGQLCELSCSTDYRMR
Sequence of Protein arginine N-methyltransferase 1 (Rattus norvegicus) (Q63009 whole entry, looked up, the tested form may be a part): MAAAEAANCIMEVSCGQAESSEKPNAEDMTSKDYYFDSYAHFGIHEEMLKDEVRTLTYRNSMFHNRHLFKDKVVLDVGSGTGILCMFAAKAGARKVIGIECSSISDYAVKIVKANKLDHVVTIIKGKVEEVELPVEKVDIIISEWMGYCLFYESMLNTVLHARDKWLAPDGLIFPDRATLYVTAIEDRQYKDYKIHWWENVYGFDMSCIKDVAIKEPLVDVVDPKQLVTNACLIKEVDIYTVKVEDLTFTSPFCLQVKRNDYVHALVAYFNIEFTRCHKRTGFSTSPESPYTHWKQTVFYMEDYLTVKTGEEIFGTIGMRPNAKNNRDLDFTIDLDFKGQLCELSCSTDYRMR

As a reminder, the IC50 is the point on the concentration scale where inhibition reaches its midpoint. Regarding `CN(CCN)Cc1ccccc1Sc1ccccc1Cl`, the inhibition result in [1], in [3], in [5], in assay [6], in assay [8] and in assay [10] was “Active” in each case. The inhibition result in assay [13], in assay [14], in assay [17] and in assay [19] was “Active” throughout. The Activity entry in the assay with MV4-11 [2], in the assay on KOPN-8 and in the assay on MV4-11 [12] was “Dose-dependent effect” each time. Further, the outcome (in [4]; in the assay on MV4-11 [7]) was Active. Moreover, the inhibition entry in assay [9] and in assay [16] was “Dose-dependent effect” in each case. In addition, the IC50 was 3.21 µM in the assay on MV4-11 [11], 0.81 µM in the assay on MV4-11 [15] and 4.55 µM in the assay with MV4-11 [18].
